This passage reports IC50 and Activity results from ChEMBL document CHEMBL2331327, “Bioactive abietane and ent-kaurane diterpenoids from Isodon tenuifolius” (J Nat Prod, 2013).

In data set [1] the test system is RAW264.7. Kind of data set: Inhibition of nitric oxide production in LPS-stimulated mouse RAW264.7 cells measured after 18 hrs by Griess reagent based multilabel plate reader analysis. Format: functional, cell-based. Particulars: RAW264.7, 18 h. The gist of the method:
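RAW264.7 macrophages in RPMI 1640 with 10% FBS at 2 × 10^5 cells/well, preincubated 24 h at 37 °C, 5% CO2. Then 18 h with 1 μg/mL LPS plus serial dilutions of compound (DMSO stock diluted in medium; top concentration 25 μM). Supernatant mixed 1:1 with Griess reagent, 5 min, absorbance at 570 nm, in triplicate. MG-132 as positive control.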

The subject of data set [2] is HL-60. As to the kind of experiment: Cytotoxicity against human HL60 cells assessed as inhibition of cell viability after 48 hrs by MTT assay. The data set is classed as functional, cell-based. Particulars: HL-60, 48 h. The gist of the method: (§1)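 Cells grown in RPMI-1640 or DMEM with 10% FBS, 37 °C, 5% CO2. Adherent lines seeded at 1 × 10^5 cells/mL and allowed 12 h to attach; suspension cells seeded just before dosing. Compounds tested at various concentrations in triplicate for 48 h; cisplatin and paclitaxel as positive controls. MTT added for 4 h at 37 °C, then lysis in 20% SDS−50% DMF and OD read at 595 nm. IC50 by Reed and Muench method.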

Data set [3] deals with SW480. Kind of data set: Cytotoxicity against human SW480 cells assessed as inhibition of cell viability after 48 hrs by MTT assay. Format: functional, cell-based. Particulars: SW480, 48 h. The gist of the method:
as §1

For data set [4], the system named is SMMC-7721. Kind of data set: Cytotoxicity against human SMMC7721 cells assessed as inhibition of cell viability after 48 hrs by MTT assay. Format: functional, cell-based. Particulars: SMMC-7721, 48 h. The gist of the method:
as §1

For data set [5], the system named is RAW264.7. As to the kind of experiment: Cytotoxicity against mouse RAW264.7 cells assessed as inhibition of cell viability after 18 hrs by MTS assay. The data set is classed as cell-based. Particulars: raw264.7, 18 h. The gist of the method: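 RAW264.7 cells seeded at 2 × 10^5 cells/well and preincubated 24 h, then exposed to compounds (DMSO solutions) at given concentrations for 18 h. MTS added for 4 h and absorbance read at 490 nm. Viability expressed relative to untreated cells as 100%.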

The subject of data set [6] is A549. Kind of data set: Cytotoxicity against human A549 cells assessed as inhibition of cell viability after 48 hrs by MTT assay. Particulars: A549, 48 h. The data set is classed as functional, cell-based. An outline of the steps: as §1
In data set [7] the test system is MCF7. As to the kind of experiment: Cytotoxicity against human MCF7 cells assessed as inhibition of cell viability after 48 hrs by MTT assay. Format: functional, cell-based. Particulars: MCF7, 48 h. An outline of the steps: as §1

Each structure is given as a SMILES string. Residues, ends and D or L forms follow the SMILES beside them. *: point of attachment. Cbz = O=C(OCc1ccccc1)*

For `CC(C)c1cc2c3c(c1)[C@H](O)C[C@H]1[C@](C)(CO)CC[C@H](O2)[C@]31C` [ISOABIETENIN A], the IC50 in data set [1] was greater than 25 µM; in data set [2], greater than 10 µM; in data set [3], greater than 10 µM; in data set [4], greater than 10 µM; in data set [6], greater than 10 µM; in data set [7], greater than 10 µM. Besides, the Activity entry in data set [5] is “Non-toxic”.
Consider `COC[C@H]1C(=O)[C@]23C[C@H]1C[C@H](OC(C)=O)[C@H]2[C@]1(C)[C@@H](OC(C)=O)C[C@H](O)C(C)(C)[C@H]1C(=O)[C@@H]3O` [TENUIFOLIN M], for which the concentration for half-maximal inhibition (IC50) in data set [1] is greater than 25 µM; in data set [2], 4.4 µM; in data set [3], greater than 10 µM; in data set [4] it was greater than 10 µM; in data set [6] it was greater than 10 µM; in data set [7] it was greater than 10 µM. Besides, the Activity result in data set [5] is “Non-toxic”.
Turning to `C=C1C(=O)[C@@]23CC(=O)[C@@H]4C(C)(C)[C@@H](O)C[C@H](O)[C@@]4(C)[C@@H]2[C@@H](OC(C)=O)C[C@@H]1C3` [TENUIFOLIN I], the IC50 was determined as 5.8 µM in data set [1]; 0.8 µM in data set [2]; 4.3 µM in data set [3]; 1.9 µM in data set [4]; 4.5 µM in data set [6]; 3 µM in data set [7]. Moreover, the Activity result in data set [5] was “Non-toxic”.
In the case of `C=C1[C@@H]2C[C@H](OC(C)=O)[C@H]3[C@]4(C)[C@@H](OC(C)=O)C[C@H](O)C(C)(C)[C@H]4C(=O)[C@H](OC(C)=O)[C@]3(C2)[C@@H]1O` [ADENANTHIN J], the IC50 in data set [1] is greater than 25 µM; in data set [2], greater than 10 µM; in data set [3], greater than 10 µM; in data set [4] it was greater than 10 µM; in data set [6], greater than 10 µM; in data set [7], greater than 10 µM. In addition, in data set [5], the Activity result is on record as “Non-toxic”.
As to `COC[C@@H]1C(=O)[C@]23C[C@H]1C[C@H](OC(C)=O)[C@H]2[C@@]1(C)[C@H](C(=O)[C@@H]3O)C(C)(C)[C@@H](O)C[C@@H]1O` [TENUIFOLIN L], the IC50 in data set [1] was greater than 25 µM; in data set [2] it was greater than 10 µM; in data set [3], greater than 10 µM; in data set [4], greater than 10 µM; in data set [6] it was greater than 10 µM; in data set [7], greater than 10 µM. Further, in data set [5], the Activity entry is on record as “Non-toxic”.
As for `CC(=O)O[C@H]1C(=O)[C@@]2(C)[C@H]([C@H](OC(=O)c3ccccc3)[C@]3(O)C[C@H](OC(=O)[C@H](O)[C@@H](NC(=O)c4ccccc4)c4ccccc4)C(C)=C1C3(C)C)[C@]1(OC(C)=O)CO[C@@H]1C[C@@H]2O` [PACLITAXEL], the IC50 in data set [2] was less than 0.008 µM; in data set [3], 0.15 µM; in data set [4] it was less than 0.008 µM; in data set [6] it was less than 0.008 µM; in data set [7], less than 0.008 µM.
Regarding `CC(C)C[C@@H](C=O)NC(=O)[C@H](CC(C)C)NC(=O)[C@H](CC(C)C)NC(=O)OCc1ccccc1` [MG-132] (Cbz-Leu-Leu-Leu-aldehyde), in data set [1], the IC50 was 0.15 µM.
`C=C1[C@@H]2C[C@H](O)[C@H]3[C@@]4(C)[C@H](C[C@H](OC(C)=O)[C@]3(C2)[C@@H]1O)C(C)(C)[C@@H](OC(C)=O)C[C@@H]4O` [ADENANTHIN E]: the IC50 is greater than 25 µM in data set [1]; greater than 10 µM in data set [2]; greater than 10 µM in data set [3]; greater than 10 µM in data set [4]; greater than 10 µM in data set [6]; greater than 10 µM in data set [7]. Further, in data set [5], the Activity entry is “Non-toxic”.
Turning to `C=C1[C@@H]2C[C@H](O)[C@H]3[C@]4(C)CC[C@H](O)C(C)(C)[C@H]4CC[C@]3(C2)[C@@H]1O` [TENUIFOLIN B], the half-inhibitory concentration (IC50) is greater than 25 µM in data set [1]; greater than 10 µM in data set [2]; greater than 10 µM in data set [3]; greater than 10 µM in data set [4]; greater than 10 µM in data set [6]; greater than 10 µM in data set [7]. Further, in data set [5], the Activity entry is given as “Non-toxic”.
`C=C1[C@@H]2CC(=O)[C@@H]3[C@@](CC(=O)[C@@H]4C(C)(C)[C@@H](O)C[C@H](OC(C)=O)[C@]43C)(C2)[C@@H]1O` [TENUIFOLIN H]: the IC50 in data set [1] was greater than 25 µM; in data set [2], greater than 10 µM; in data set [3], greater than 10 µM; in data set [4] it was greater than 10 µM; in data set [6] it was greater than 10 µM; in data set [7] it was greater than 10 µM. Moreover, in data set [5], the Activity entry was “Non-toxic”.
As for `C=C1C(=O)[C@@]23CC[C@@H]4C(C)(C)[C@H](O)CC[C@@]4(C)[C@@H]2[C@@H](O)C[C@@H]1C3` [TENUIFOLIN A], the 50% inhibitory concentration (IC50) in data set [1] was 6.9 µM; in data set [2], 4.7 µM; in data set [3] it was greater than 10 µM; in data set [4] it was 7.4 µM; in data set [6], greater than 10 µM; in data set [7], greater than 10 µM. In data set [5], the Activity entry is reported as “Non-toxic”.
On to `C=C1[C@@H]2C[C@H](OC(C)=O)[C@@H]3[C@@](CC(=O)[C@@H]4C(C)(C)[C@@H](O)C[C@H](O)[C@]43C)(C2)[C@@H]1O` [TENUIFOLIN G], for which the IC50 in data set [1] is greater than 25 µM; in data set [2] it was greater than 10 µM; in data set [3], greater than 10 µM; in data set [4], greater than 10 µM; in data set [6] it was greater than 10 µM; in data set [7] it was greater than 10 µM. In data set [5], the Activity entry is reported as “Non-toxic”.
With `C=C1C(=O)[C@]23C[C@H]1C[C@H](OC(C)=O)[C@H]2[C@]1(C)[C@@H](OC(C)=O)C[C@H](O)C(C)(C)[C@H]1C[C@@H]3OC(C)=O` [ADENANTHIN C], the half-maximal inhibitory concentration (IC50) was 3.8 µM in data set [1]; 1.8 µM in data set [2]; 5.1 µM in data set [3]; 3.2 µM in data set [4]; greater than 10 µM in data set [6]; 4.8 µM in data set [7]. The Activity result in data set [5] is “Non-toxic”.
In the case of `C=C(C=O)[C@H]1C[C@@H](OC(C)=O)[C@H]2[C@@](O)(C1)[C@H](OC(C)=O)C(=O)[C@H]1C(C)(C)[C@H](O)C[C@@H](OC(C)=O)[C@@]12C` [ISOABIETENIN C], the IC50 in data set [1] was 10.8 µM; in data set [2], 4.7 µM; in data set [3], greater than 10 µM; in data set [4], greater than 10 µM; in data set [6] it was greater than 10 µM; in data set [7] it was greater than 10 µM. Further, the Activity entry in data set [5] is recorded as “Non-toxic”.
For the compound `C=C1C(=O)[C@@]23CC(=O)[C@@H]4C(C)(C)[C@@H](OC(C)=O)C[C@H](O)[C@@]4(C)[C@@H]2[C@@H](O)C[C@@H]1C3` [INFLEXARABDONIN E], the 50% inhibitory concentration (IC50) in data set [1] was determined as 5.7 µM; in data set [2], 1.7 µM; in data set [3], 4.6 µM; in data set [4] it was 2.2 µM; in data set [6], 6.8 µM; in data set [7], 4.8 µM. In addition, the Activity entry in data set [5] is given as “Non-toxic”.
For the compound `CC(C)[C@@]1(O)CC(=O)C2=C(C1)[C@H](O)C[C@H]1[C@](C)(CO)CCC[C@]21C` [ISOABIETENIN B], the 50% inhibitory concentration (IC50) in data set [1] is greater than 25 µM; in data set [2], greater than 10 µM; in data set [3], greater than 10 µM; in data set [4], greater than 10 µM; in data set [6], greater than 10 µM; in data set [7], greater than 10 µM. The Activity result in data set [5] is “Non-toxic”.
`C=C1[C@@H]2C[C@H](OC(C)=O)[C@@H]3[C@](C2)(C(=O)C[C@@H]2C(C)(C)[C@@H](O)C[C@H](OC(C)=O)[C@]23C)[C@@H]1OC(C)=O` [TENUIFOLIN C]: the IC50 is greater than 25 µM in data set [1]; greater than 10 µM in data set [2]; greater than 10 µM in data set [3]; greater than 10 µM in data set [4]; greater than 10 µM in data set [6]; greater than 10 µM in data set [7]. In data set [5], the Activity entry was “Non-toxic”.
As for `C=C1[C@@H]2C[C@H](O)[C@H]3[C@]4(C)CC[C@H](O)C(C)(C)[C@H]4C(=O)C[C@]3(C2)[C@@H]1O` [TENUIFOLIN E], the IC50 in data set [1] was greater than 25 µM; in data set [2] it was greater than 10 µM; in data set [3] it was greater than 10 µM; in data set [4], greater than 10 µM; in data set [6] it was greater than 10 µM; in data set [7], greater than 10 µM. In addition, the Activity entry in data set [5] is “Non-toxic”.
On to `C=C1[C@@H]2C[C@H](O)[C@@H]3[C@@](CC(=O)[C@@H]4C(C)(C)[C@@H](O)C[C@H](OC(C)=O)[C@]43C)(C2)[C@@H]1O` [TENUIFOLIN F], for which the IC50 was greater than 25 µM in data set [1]; greater than 10 µM in data set [2]; greater than 10 µM in data set [3]; greater than 10 µM in data set [4]; greater than 10 µM in data set [6]; greater than 10 µM in data set [7]. Also, the Activity result in data set [5] is recorded as “Non-toxic”.
Consider `C=C1[C@@H]2C[C@H](OC(C)=O)[C@H]3[C@]4(C)[C@@H](OC(C)=O)C[C@H](O)C(C)(C)[C@H]4C[C@H](O)[C@]3(C2)[C@@H]1O` [TENUIFOLIN D], for which the 50% inhibitory concentration (IC50) in data set [1] was greater than 25 µM; in data set [2], greater than 10 µM; in data set [3], greater than 10 µM; in data set [4], greater than 10 µM; in data set [6], greater than 10 µM; in data set [7] it was greater than 10 µM. Moreover, in data set [5], the Activity result is listed as “Non-toxic”.
